Assay results reported in ChEMBL document CHEMBL1137969, “Subtype-selective nicotinic receptor antagonists: potential as tobacco use cessation agents” (Bioorg Med Chem Lett, 2004).

Tests used:
[1] = target: Neuronal acetylcholine receptor subunit alpha-7 (Rattus norvegicus, UniProt Q05941); test: Inhibition of [3H]-MLA binding to Nicotinic acetylcholine receptor alpha-7 in rat brain membranes; NA= Not active; format: cell membranes
How it was run: (§1)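 Rat whole brain minus cortex and cerebellum, homogenized in HEPES buffer (pH 7.5), washed by repeated 25,000g spins with one 37 °C 10-min incubation, stored at −70 °C. Membranes ([…]) incubated 60 min at room temperature with 3 nM radioligand plus analogue ([…]) in HEPES assay buffer with 50 mM Tris. Nonspecific binding defined with […] MLA, respectively. PEI-soaked GF/B filtration. Four independent experiments.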

Rattus norvegicus [2] = species: Rattus norvegicus; test: Inhibitory activity against nAChR mediated nicotine-evoked [3H]DA overflow using rat striatal slices; format: functional, organism-based
How it was run: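 Rat striatal slices preincubated in oxygenated Krebs' buffer (pH 7.4) at 34 °C, loaded with [³H]DA during the last 30 min of the 60-min incubation. Slices then superfused at 34 °C with buffer containing nomifensine and pargyline. Nicotine-evoked overflow was normalized to slice tritium content, using a repeated-measures design.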

[3] = target: T1, Neuronal acetylcholine receptor; alpha4/beta2 (Rattus norvegicus, UniProt P09483+P12390); test: Inhibition of [3H]nicotine binding to Nicotinic acetylcholine receptor alpha4-beta2 in rat brain membranes; NA= Not active; format: cell membranes; how it was run: as §1
T1 sequence (P09483 whole entry): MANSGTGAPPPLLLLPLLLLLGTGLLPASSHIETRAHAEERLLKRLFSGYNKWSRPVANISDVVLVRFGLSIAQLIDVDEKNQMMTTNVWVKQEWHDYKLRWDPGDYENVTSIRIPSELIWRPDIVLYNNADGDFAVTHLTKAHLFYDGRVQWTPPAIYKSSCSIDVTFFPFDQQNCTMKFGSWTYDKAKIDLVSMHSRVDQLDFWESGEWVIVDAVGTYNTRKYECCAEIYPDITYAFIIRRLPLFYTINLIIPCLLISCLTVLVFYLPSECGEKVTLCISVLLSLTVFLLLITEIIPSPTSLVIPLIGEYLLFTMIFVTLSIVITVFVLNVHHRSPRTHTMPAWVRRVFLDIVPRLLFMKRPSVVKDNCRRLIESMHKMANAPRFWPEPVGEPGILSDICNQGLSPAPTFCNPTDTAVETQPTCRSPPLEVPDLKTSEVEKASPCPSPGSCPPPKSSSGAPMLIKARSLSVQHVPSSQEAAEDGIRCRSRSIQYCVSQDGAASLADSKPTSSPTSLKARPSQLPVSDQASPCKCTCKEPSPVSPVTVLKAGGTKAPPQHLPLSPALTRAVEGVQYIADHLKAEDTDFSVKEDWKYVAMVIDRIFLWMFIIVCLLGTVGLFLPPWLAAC
T1 sequence (P12390 whole entry): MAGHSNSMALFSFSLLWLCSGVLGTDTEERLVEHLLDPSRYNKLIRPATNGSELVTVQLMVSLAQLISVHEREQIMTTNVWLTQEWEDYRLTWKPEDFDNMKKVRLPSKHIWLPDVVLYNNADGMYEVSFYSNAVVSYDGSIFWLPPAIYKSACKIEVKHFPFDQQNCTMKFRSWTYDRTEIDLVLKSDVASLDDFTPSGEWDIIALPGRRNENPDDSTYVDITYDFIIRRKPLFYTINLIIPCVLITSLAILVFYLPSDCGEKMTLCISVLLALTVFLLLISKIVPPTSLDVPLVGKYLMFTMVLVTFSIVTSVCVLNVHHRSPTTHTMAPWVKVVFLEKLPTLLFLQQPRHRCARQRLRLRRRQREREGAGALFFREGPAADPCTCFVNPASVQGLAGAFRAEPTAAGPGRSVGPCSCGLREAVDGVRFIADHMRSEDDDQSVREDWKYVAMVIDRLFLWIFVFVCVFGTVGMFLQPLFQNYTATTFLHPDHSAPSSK

[4] = target: T1, Neuronal acetylcholine receptor; alpha4/beta2; test: Inhibition of [3H]nicotine binding to Nicotinic acetylcholine receptor alpha4-beta2 in rat brain membranes; format: cell membranes
How it was run: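 Rat whole-brain membranes (cortex and cerebellum removed), washed by repeated centrifugation and stored at −70 °C. Incubated with 3 nM [³H]nicotine and a range of analogue concentrations in pH 7.5 HEPES-based buffer with Tris, 60 min at room temperature. Nonspecific binding defined with nicotine. Filtration on PEI-soaked GF/B filters, scintillation counting. Ki is the mean of four independent experiments with standard error.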

Rattus norvegicus [5] = species: Rattus norvegicus; test: Inhibitory activity against nAChR mediated nicotine-evoked [3H]DA overflow using rat striatal slices; Not determined; format: functional, organism-based
How it was run: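 Rat striatal slices (4–6 mg) preincubated 60 min in oxygenated Krebs' buffer, pH 7.4, at 34 °C, […] [³H]DA (final) over the last 30 min. Slices then superfused at 1 mL/min, 34 °C, with nomifensine and pargyline present. Fractional release normalized to slice total tritium. Intrinsic and inhibitory activity measured on slices from the same rat. Means of 3–6 experiments.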

Neuronal acetylcholine receptor subunit alpha-7, sequence (Q05941 whole entry): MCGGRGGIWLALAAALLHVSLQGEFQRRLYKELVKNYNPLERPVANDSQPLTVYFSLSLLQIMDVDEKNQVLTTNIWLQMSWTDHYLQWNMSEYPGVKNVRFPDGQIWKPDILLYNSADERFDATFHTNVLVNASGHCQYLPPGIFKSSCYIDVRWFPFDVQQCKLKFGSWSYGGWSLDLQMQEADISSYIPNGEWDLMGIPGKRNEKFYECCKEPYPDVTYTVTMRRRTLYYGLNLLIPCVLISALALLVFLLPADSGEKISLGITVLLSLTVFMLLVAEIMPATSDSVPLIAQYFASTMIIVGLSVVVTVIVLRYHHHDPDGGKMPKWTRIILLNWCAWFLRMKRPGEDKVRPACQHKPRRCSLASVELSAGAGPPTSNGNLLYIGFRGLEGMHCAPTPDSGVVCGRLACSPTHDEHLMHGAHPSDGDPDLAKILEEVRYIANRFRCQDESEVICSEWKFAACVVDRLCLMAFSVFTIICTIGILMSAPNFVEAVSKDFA

Compound	Ki [1]	Ki [3]	IC50 (Rattus norvegicus [5])	IC50 (Rattus norvegicus [2])	Ki [4]
Cc1ccc[n+](CCCCCCCCCC[n+]2cccc(C)c2)c1.[I-].[I-]	Not Active	Not Active		30 nM	
CCCCCCCCCC[n+]1cccc(C)c1.[I-]	Not Active			300 nM	26000 nM
Cc1ccc[n+](CCCCCCCCCCC[n+]2cccc(C)c2)c1.[Br-].[Br-]	Not Active			610 nM	
Cc1ccc[n+](CCCCCCCCCCCC[n+]2cccc(C)c2)c1.[Br-].[Br-]	Not Active			5 nM	

Continued, in another order:

Ki [1]	Ki [3]	IC50 (Rattus norvegicus [5])	Compound	IC50 (Rattus norvegicus [2])	Ki [4]
Not Active	Not Active		CCCCCCCCCCCC[n+]1cccc(C)c1.[I-]	30 nM	
Not Active			CCCCCCCCC[n+]1cccc(C)c1.[I-]		62000 nM
Not Active			Cc1ccc[n+](CCCCCCCCC[n+]2cccc(C)c2)c1.[Br-].[Br-]		
Not Active	Not Active		Cc1ccc[n+](CCCCCC[n+]2cccc(C)c2)c1.[I-].[I-]	1660 nM	
Not Active	Not Active		CCCCCCCC[n+]1cccc(C)c1.[I-]	1000 nM	
Not Active	Not Active		CCCCCCCCCCC[n+]1cccc(C)c1.[I-]		
Not Active	Not Active	10 nM	Cc1ccc[n+](CCCCCCCC[n+]2cccc(C)c2)c1.[I-].[I-]		
